Screens deposited in PubChem by The Scripps Research Institute Molecular Screening Center.
Sampled rows, rich in hits. Any-hit rate of the full collection: about 2.8%.
ARFGAP1 inhibitor: rat ARFGAP1 inhibition | 360,000 compounds, 0.26% hits | AID 651572 | Arfgap1-stimulated ARF1 GTP hydrolysis, GDP FP detection | inhibition, % at 16.5 µM;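 active = inhibition above a per-plate limit, mean inhibition of low control wells plus 3 SD, cut at about 25% in these data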;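 also: 0% = DMSO wells with enzyme and 100% = wells lacking Arfgap1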
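System: truncated rat Arfgap1 GAP domain / Benchmarks: high control wells lacking Arfgap1, low control full reaction with DMSO / Times: compound-enzyme preincubation 20 min, reaction 120 min, detection 60 min, 25 °C / Repeats: one replicate per compound / Also added: human ARF1(Δ1-17)-GTP substrate / Measured by: Tracer-displacement fluorescence polarization with EDTA stop, 620/688 nm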
PAFAH1B3 FP inh: inhibitors of human PAFAH1B3; inhibition, % at 3.39 µM; 340,000 compounds, 0.28% hits; Q15102; recombinant PAFAH1B3, FP-rhodamine probe, fluorescence polarization;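 active = inhibition above the screen-wide average of all tested compounds plus 3 SD, cut at about 25% in these data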;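 also: 0% = enzyme with DMSO only and 100% = wells lacking PAFAH1B3 protein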
Target sequence (Q15102 whole entry, looked up): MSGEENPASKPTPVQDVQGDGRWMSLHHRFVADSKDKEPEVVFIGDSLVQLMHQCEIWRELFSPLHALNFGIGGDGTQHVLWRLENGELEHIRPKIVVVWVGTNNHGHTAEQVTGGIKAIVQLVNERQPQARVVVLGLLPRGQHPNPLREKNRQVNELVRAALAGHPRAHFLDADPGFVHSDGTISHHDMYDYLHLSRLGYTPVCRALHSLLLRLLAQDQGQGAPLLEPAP
ASAP1 inh: inhibitors of human ASAP1 ArfGAP activity. Q9ULH1. inhibition, % at 16.5 µM. ASAP1-stimulated ARF1 GTP hydrolysis, GDP FP detection. 360,000 compounds, 0.19% hits. AID 624377; in the data active = inhibition above about 25%;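 also: 0% = vehicle with enzyme and substrate and 100% = no enzyme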
PAFAH2 inh: inhibitors of human PAFAH2; Q99487; recombinant PAFAH2, FP-rhodamine activity probe, fluorescence polarization; inhibition, % at 3.39 µM; 340,000 compounds, 0.99% hits; AID 492956;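 active = inhibition above the mean over all tested compounds plus 3 SD, cut at about 30% in these data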;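 also: inhibitors block probe labeling of enzyme so polarization drops; 0% = enzyme with DMSO and 100% = wells lacking PAFAH2 protein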
pPAFAH inh: inhibitors of human plasma PAF acetylhydrolase (pPAFAH); Q13093; recombinant pPAFAH, FP-rhodamine probe fluorescence polarization; inhibition, % at 3.39 µM; 330,000 compounds, 1.5% hits; AID 463082;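 active = inhibition above the mean inhibition across the screen plus 3 SD, cut at about 25% in these data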;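 also: inhibitors block binding of the rhodamine activity-based probe so polarization drops; 0% = enzyme with DMSO and 100% = wells lacking pPAFAH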
PAFAH1B2 FP inh: PAFAH1B2 (human) inhibition. P68402. AID 492953. inhibition, % at 3.39 µM. recombinant PAFAH1B2, FP-rhodamine activity probe, fluorescence polarization. 340,000 compounds, 1.2% hits;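 active = inhibition above the mean of all tested compounds plus 3 SD, cut at about 24% in these data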;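 also: 0% = enzyme with DMSO and 100% = wells lacking PAFAH1B2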
ARFGAP1 confirm: rat ARFGAP1 inhibition, confirmed; 890 compounds, 30% hits; ARFGAP1-stimulated ARF1 GTP hydrolysis, GDP tracer FP; shares compounds with ARFGAP1 inhibitor; AID 651608; inhibition, % at 16.5 µM;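 active = average inhibition over triplicates above the hit cutoff set in the earlier primary screen, cut at about 25% in these data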;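 also: 0% = Arfgap1 plus ARF1-GTP with DMSO and 100% = wells lacking Arfgap1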
Target sequence (Q62848 whole entry, looked up): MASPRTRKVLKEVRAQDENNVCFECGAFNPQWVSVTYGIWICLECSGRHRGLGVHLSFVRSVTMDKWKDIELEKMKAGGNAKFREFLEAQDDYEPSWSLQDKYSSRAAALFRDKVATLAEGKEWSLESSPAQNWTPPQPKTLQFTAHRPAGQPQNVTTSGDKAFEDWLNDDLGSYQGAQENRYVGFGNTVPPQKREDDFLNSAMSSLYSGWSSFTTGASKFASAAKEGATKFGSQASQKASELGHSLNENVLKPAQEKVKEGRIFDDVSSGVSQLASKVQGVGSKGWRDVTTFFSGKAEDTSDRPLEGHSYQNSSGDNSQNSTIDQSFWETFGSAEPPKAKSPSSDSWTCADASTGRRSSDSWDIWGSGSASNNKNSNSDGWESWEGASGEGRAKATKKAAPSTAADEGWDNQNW
Numbers without * were called inactive; . = not tested or not shown.

SMILES	ARFGAP1 inhibitor	PAFAH1B3 FP inh	ASAP1 inh	PAFAH2 inh	pPAFAH inh	PAFAH1B2 FP inh	ARFGAP1 confirm
C[C@H](CO)N1C[C@H](C)[C@H](CN(C)C(=O)Nc2cccc(F)c2)Oc2cc(C#CC3(O)CCCC3)ccc2S1(=O)=O	28.8*	.	4.6	.	.	.	4.9
Cc1cc(C)n(C(C)CNS(=O)(=O)c2ccc(Cl)cc2)n1 (centres undefined)	24.7*	8.6	8.4	2.3	3.5	6.3	-1.7
O=C(NCCCO)C(=O)Nc1cc2c3c(c1)CCC(=O)N3CCC2	26.6*	-1.1	-2.5	10.0	1.5	1.1	-0.2
COc1ccc(NC(=O)C(=O)NCCC2CCCCN2S(=O)(=O)c2ccc(F)cc2)cc1 (centres undefined)	27.6*	8.9	14.7	1.7	3.1	1.8	3.2
COc1cc(F)ccc1-c1csc(C(O)c2ccc(F)cc2)n1 (centres undefined)	3.5	.	4.0	.	.	.	.
CCC[C@@H]1CCCO[C@@](C(=O)NCCN2CCOCC2)(C(F)(F)F)C1	31.0*	3.1	6.0	4.8	7.2	6.0	-5.0
O=C(c1cccc(Cl)c1)N1CCN(C(=O)c2ccccc2F)CC1	20.7	2.1	6.2	-8.7	-1.2	2.8	.
O=c1[nH]c(/C=C2\C=Nc3ccccc32)c(O)n1Cc1ccccc1F	25.0*	11.9	16.4	8.3	11.9	-0.4	15.5
Cc1ccc(CNC(=O)C2CCCN(S(=O)(=O)c3ccc(F)cc3)C2)cc1 (centres undefined)	17.6	7.6	1.4	3.9	.	6.0	.
CCOc1ccc(NC(=S)N=Nc2c(O)[nH]c3ccccc23)cc1	27.0*	12.4	15.7	18.8	21.4	6.5	15.6
O=C(Nc1ccccc1)Nc1cccc(Cl)c1Cl	-5.8	-10.6	1.3	-10.1	-4.6	-2.4	.
CC(C)Oc1ccc(CCC(=O)N/N=C/c2ccc3c(c2)OCO3)cc1	31.6*	10.1	0.6	6.2	23.8	1.2	-1.3
Nc1cc(Cl)nnc1Cl	25.0*	-0.4	-1.9	-0.9	.	2.4	2.6
COc1ccc(S(=O)(=O)Nc2ccc3c(c2)C(=O)N([C@H](C)CO)C[C@@H](C)[C@@H](CN(C)S(=O)(=O)c2ccc(Cl)cc2)O3)cc1	-7.1	2.3	0.6	3.7	7.3	17.4	.
CCCCN(C(=O)c1c(C)noc1C)c1c(N)n(CCCC)c(=O)[nH]c1=O	0.3	2.5	7.4	1.2	1.9	3.9	.
CCCOc1ccc(/C=N/NC(=O)c2ccc(Cn3cc([N+](=O)[O-])cn3)o2)cc1	25.9*	-10.4	22.9	-7.8	1.1	-2.3	32.9*
COCCCN1C(=O)C(CC(=O)NCCCN(C)C)CC(C(=O)N2CCCCCC2)=C1C (centres undefined)	10.0	.	0.0	.	.	.	.
Cc1cc(C)cc(NC(=O)CSc2cc(C(=O)c3nccn3C)c3ccccc3n2)c1	24.8*	-0.4	-8.6	0.3	-0.1	3.5	6.2
COc1ccc(O)c(-c2cc(-c3ccccc3Cl)[nH]n2)c1	30.3*	12.5	16.7	8.2	10.6	6.0	16.8
COc1ccc(CCn2c(SCC(=O)Nc3cc(C)on3)nc3ccsc3c2=O)cc1OC	37.4*	-0.9	13.2	-3.2	-1.4	-1.1	34.8*
CC(=O)c1cccc(NC(=O)c2cccc3c(-c4cnn(C)c4)coc23)c1	28.4*	.	7.5	.	.	.	25.3*
COC(=O)C1=C(C)N(Cc2ccc(Cl)cc2)C(=S)NC1c1ccc(OC)cc1 (centres undefined)	2.0	.	4.2	.	.	.	.
CCOc1ccc(CCNC(=O)C2CCCN(S(=O)(=O)N3CCOCC3)C2)cc1OCC (centres undefined)	-6.0	6.5	-0.7	-8.0	3.9	2.1	.
CS(=O)(=O)N1CCCC(C(=O)NCc2ccc(F)cc2)C1 (centres undefined)	27.2*	2.3	-5.6	0.9	3.5	6.9	2.9
CCN1CCN(c2ccc(S(=O)(=O)N3CCOCC3)cc2NC(=O)/C=C/c2ccc([N+](=O)[O-])cc2)CC1	37.1*	6.0	12.8	0.4	5.8	-7.3	36.8*
SMILES	ARFGAP1 inhibitor	PAFAH1B3 FP inh	ASAP1 inh	PAFAH2 inh	pPAFAH inh	PAFAH1B2 FP inh	ARFGAP1 confirm
COc1ccccc1-c1oc2ccccc2c1-c1ccc2cc[nH]c2c1	26.2*	1.6	9.9	0.0	4.6	1.3	12.3
Cc1cccc(-c2onc3ccc(C(=O)/C=C/N(C)C)cc23)c1	-0.4	-3.6	-5.5	12.1	21.0	1.8	.
CC1CCCCN1CCNC(=O)c1ccc2c(=O)n(Cc3ccc(Cl)cc3)c(=S)[nH]c2c1 (centres undefined)	-2.4	8.0	4.3	-15.4	0.1	2.7	.
COC(=O)[C@]12CCCCC=C1N(Cc1ccccc1)C(=O)[C@H](CC(=O)NCCCCc1ccccc1)C2	-0.9	.	13.4	.	.	.	.
CCOc1ccc(CC2S/C(=N/c3ccccn3)NC2=O)cc1 (centres undefined)	-11.4	-0.7	2.7	6.2	1.6	4.2	.
O=C(N/N=C/c1ccc2c(c1)OCO2)c1ccc(NC(=O)c2ccc(F)cc2)cc1	24.7*	-9.3	16.4	2.1	24.2	-2.5	14.6
Cc1ccc(/C=N/N(Cc2ccccc2)c2ccccc2)o1	32.9*	-5.3	0.5	2.8	1.4	2.7	1.6
CC(=O)n1c(=O)c2ccccc2c(=O)n1-c1ccccc1	32.0*	-2.7	12.2	1.2	3.9	3.7	2.4
Cc1[nH]c2ccccc2c1/C=N/NC(=O)c1ccccc1	0.6	4.4	7.2	4.7	8.1	5.3	.
O=C(NCc1ccncc1)[C@@H]1CCCN1C(=O)[C@@H]1CCCN1C(=O)c1c(F)cccc1F	6.6	.	-7.0	.	.	.	.
CC(=O)Nc1ccc(OCC(O)Cn2c3ccccc3c3ccccc32)c(C)c1 (centres undefined)	25.4*	5.9	16.9	5.5	1.2	5.4	25.8*
CS(=O)(=O)N(CC(=O)N1CCN(c2ccccc2F)CC1)c1ccc2c(c1)OCCO2	34.2*	-3.1	-6.0	-7.9	4.5	3.6	-4.5
COc1ccc(-c2[nH][nH]c(=O)c2NC(=O)c2ccc(C)cc2)cc1	-2.1	.	5.0	.	.	.	.
CC(=O)Nc1ccc(S(=O)(=O)NNC(=O)COc2cc(C)ccc2C(C)C)cc1	11.1	8.2	-1.1	0.1	0.8	3.0	.
O=C(COC(=O)C1CCC1)NCc1ccccc1Cl	4.6	9.0	-5.8	17.4	0.9	1.6	.
CCCOc1ccc(-c2c(=O)n(OCC(=O)OCC)c3ccccc3[n+]2[O-])cc1	10.2	7.2	-3.4	-3.0	3.4	1.8	.
c1ccc2nc(-c3ccc4c(c3)OCO4)ccc2c1	1.5	5.9	-4.1	5.0	0.4	6.5	.
O=C1C=C(c2ccoc2)N2CCC[C@H]2C1	6.4	23.4	5.2	12.2	2.5	3.1	.
